According to publication PMC3001272 (Biochemistry, 2010):
Blank lines part the entries; values can stand above or below the molecule they belong to. Where a SMILES comes first, the peptide text is derived from it.

What was measured:
[1] = target: T1, PDZ2 (second PDZ domain, 1361-1456) from human PTP1E/PTPL1 (Homo sapiens, UniProt Q12923); assay: NMR titration binding affinity of peptide to PDZ2
T1 sequence (Q12923 1361-1456): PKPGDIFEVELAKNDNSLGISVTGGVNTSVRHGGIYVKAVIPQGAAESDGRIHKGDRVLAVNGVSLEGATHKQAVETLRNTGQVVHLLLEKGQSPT
Outline: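 NMR titration of test peptide into PDZ2 expressed in E. coli BL21(DE3), 1 mM, in 150 mM NaCl, 50 mM sodium phosphate pH 6.8, 10% D2O, at 25 °C on 500/600 MHz spectrometers. Protein concentration by UV absorbance at 280 nm; Kd derived from titration.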

[2] = target: T1, PDZ2 (second PDZ domain, 1361-1456) from human PTP1E/PTPL1; assay: Fluorescence binding affinity of peptide to PDZ2
APC C-terminal peptide = target: T2, APC C-terminal peptide (Homo sapiens); assay: NMR titration
T2 chain: GSYLVTSV

- Kd [1]: 10 µM
Molecule: CC(C)C[C@H](NC(=O)[C@H](Cc1ccc(O)cc1)NC(=O)[C@H](CO)NC(=O)CN)C(=O)N[C@H](C(=O)N[C@H](C(=O)N[C@@H](CO)C(=O)N[C@H](C(=O)O)C(C)C)[C@@H](C)O)C(C)C [APC] (H-GSYLVTSV-OH)

- Kd [2]: 10 µM
Molecule: CC(=O)N[C@@H](CCC(=O)O)C(=O)N[C@@H](CC(N)=O)C(=O)N[C@@H](CCC(=O)O)C(=O)N[C@@H](CCC(N)=O)C(=O)N[C@H](C(=O)N[C@@H](CO)C(=O)N[C@@H](C)C(=O)N[C@H](C(=O)O)C(C)C)C(C)C [RA-GEF2] (Ac-ENEQVSAV-OH)

- Kd (APC C-terminal peptide): 10 µM
B1: PTP1E (PTPL1) PDZ2 1361-1456 (protein)
chain: PKPGDIFEVELAKNDNSLGISVTGGVNTSVRHGGIYVKAVIPQGAAESDGRIHKGDRVLAVNGVSLEGATHKQAVETLRNTGQVVHLLLEKGQSPT
